Screening results deposited in PubChem by several laboratories.
hDAT+cocaine = changed hDAT dopamine uptake under cocaine IC80, either direction, primary screen, cocaine antagonist project, cell-based, LLC-PK1 hDAT, [14C]-dopamine uptake, MLSMR; Sodium-dependent dopamine transporter (Homo sapiens), Q01959; LLC-PK1 hDAT cells, [14C]-dopamine uptake with cocaine IC80; actives deviate in either direction; B-score at 10 µM; actives 1.3% (n = 110,000); AID 449768, 2010;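 active = Z score or B-score, a plate-position-corrected score, falls beyond the plate's 99.7% confidence bounds, in either direction; inactive = both scores lie inside the 99.7% bounds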;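 also: scored against the spread of the other compound wells on the same plate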
Target sequence (Q01959 whole entry, looked up): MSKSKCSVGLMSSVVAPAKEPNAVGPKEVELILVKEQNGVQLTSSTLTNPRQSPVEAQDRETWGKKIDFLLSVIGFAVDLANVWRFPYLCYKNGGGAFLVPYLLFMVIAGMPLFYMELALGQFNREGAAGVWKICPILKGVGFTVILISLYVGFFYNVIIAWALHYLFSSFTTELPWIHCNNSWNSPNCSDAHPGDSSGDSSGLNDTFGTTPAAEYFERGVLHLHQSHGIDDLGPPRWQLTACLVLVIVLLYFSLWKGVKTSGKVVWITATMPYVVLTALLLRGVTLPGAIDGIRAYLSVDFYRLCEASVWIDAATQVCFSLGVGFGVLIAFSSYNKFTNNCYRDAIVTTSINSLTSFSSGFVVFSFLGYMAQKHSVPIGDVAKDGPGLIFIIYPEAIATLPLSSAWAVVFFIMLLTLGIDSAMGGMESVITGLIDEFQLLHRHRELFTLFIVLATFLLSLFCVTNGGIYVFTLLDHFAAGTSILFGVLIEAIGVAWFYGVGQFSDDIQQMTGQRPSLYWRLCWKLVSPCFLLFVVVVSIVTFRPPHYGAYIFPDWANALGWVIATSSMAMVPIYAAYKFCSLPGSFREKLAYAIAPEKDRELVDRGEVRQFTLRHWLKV
AP ELISA ortho = alternative complement pathway inhibitors, primary screen, biochemical, ELISA, human serum, orthogonally pooled compounds. LPS-coated ELISA, C3 deposition; tested in compound mixtures. inhibition, % at 5 µM. actives 0.08% (n = 62,000). AID 1235, 2008;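 active = inhibition above 30% in each of the two pooled mixtures holding the compound, so the lower value exceeds 30%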;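 also: 0% = serum in Mg-EGTA without compound and 100% = EDTA serum blank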
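Assay system: human serum alternative complement pathway, C3 deposition on LPS-coated wells; Dosing: 5 µM per compound in ten-compound mixtures; Detection: Anti-C3 ELISA, OD 450 nm; Buffer or medium: Mg2+-EGTA GVB++ buffer containing human serum at 1:15 dilution; Timing: 1 h at 37 °C; Replication: two different pools per compound.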
D1 allo mod = D1 CRE-luciferase signal change, two-sided – cell-based, HEK293 D1, dopamine EC30, D1 allosteric modulator project, primary screen | B-score at 10 µM | actives 5.9% (n = 58,000) | AID 641, 2007 | D(1A) dopamine receptor (Homo sapiens), P21728 | dopamine EC30 potentiation; actives deviate in either direction;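 active = luminescence count or its row- and column-corrected plate score outside the 99.7% band of the plate's sample wells, on either side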
WNV protease inh = inhibitors of WNV NS2B-NS3 protease, primary screen, biochemical, fluorogenic substrate | fluorogenic substrate Ex360/Em465; stronger effect = lower value | actives 0.18% (n = 65,000) | Genome polyprotein (West Nile virus), P06935 | z-score (concentration not given with the values); in the data active = z-score below about -3
The depositor's hits bear a star; x = not tested or not shown. The sample as a whole holds a higher share of hits than the screen did.

SMILES	hDAT+cocaine	AP ELISA ortho	D1 allo mod	WNV protease inh
COc1cccc2oc(-c3ccco3)cc(=O)c12	-0.13	x	x	x
CCCCCSc1nc2c(c(=O)[nH]c(=O)n2C)n1CC	0.19	24	9*	-0.32
Cn1c(C(=O)Nc2ccc3c(c2)OCCO3)cc2sccc21	2.2*	16	-2.7*	-1.3
CCCCCOC(=O)CSc1nc2c(c(=O)[nH]c(=O)n2C)n1Cc1ccc(Cl)cc1	0.3	18	0.11	0.41
O=C(c1cccs1)N1CCN(C(=O)c2ccco2)c2ccccc2C1	0.29	-5	-0.52	-4.8*
CCOc1ccc(NC(=O)c2ccccc2OCC(=O)c2ccc(C)cc2)cc1	-0.27	x	x	x
Cc1cc(C)nc(N2CCC(CNC(=O)CCc3ccccc3)CC2)n1	-0.23	-4	0.87	0.98
O=C(O)C1C2C=CC(C2)C1C(=O)OC1CC2CCC1C2 (stereo unspecified)	0.015	15	-4.9*	0.25
C=CCn1cc(C(=O)NCCCOC)c(=O)c2cc(S(=O)(=O)N3CCC(C)CC3)ccc21	x	23	4.1*	-0.76
Cc1ccc(OCC(=O)N2CCN(c3nnc(-c4ccccc4)c4ccccc34)CC2)cc1	3*	x	x	x
O=C(COC(=O)CC12CC3CC(CC(Br)(C3)C1)C2)NC(=O)NCc1ccco1	0.51	x	x	x
COc1ccc(OC)c(NC2=NC3(CCCCC3)N=C(N)N2)c1	0.069	10	-5.2*	0.25
COC(=O)[C@H](C)NC(=O)NC1CCN(Cc2ccccc2)CC1	-0.26	x	x	x
COc1cc(OC)cc(C(=O)Nc2cccc(C(C)=O)c2)c1	0.84	0	-0.83	-1.4
CCCCn1nnnc1SCC(=O)NCc1ccco1	0.22	x	x	x
Nn1cnnc1SCC(=O)Nc1ccc(C2CCCCC2)cc1	1.3*	-18	-4.3*	2.3
Cc1cc(C(=O)CSc2nnc(-c3cccs3)o2)c(C)n1-c1ccccc1	0.4	3	-3.6*	0.63
C/C(Cl)=C/Cn1c(SCCN2CCOCC2)nc2c1c(=O)[nH]c(=O)n2C	1.6	-12	1.1	0.09
O=C1CC(O)(C(F)(F)F)Oc2c1ccc1ccccc21 (stereo unspecified)	-3.5*	-8	-0.77	0.46
CCC(=O)Nc1c(C#N)c2nc3ccccc3nc2n1C1CCCCC1	1.2	17	1.3	0.35
O=C(NC1CCCC1)C1CCCN1C(=O)Nc1ccc(Cl)cc1 (stereo unspecified)	-0.45	16	-0.087	0.53
O=C(Nc1ncc(Cc2ccccc2)s1)c1cccs1	-0.018	27	-1.3	-0.99
Cc1cc(C(=O)CN2C(=O)c3ccccc3S2(=O)=O)c(C)n1-c1ccccc1	1.4	4	-5*	-0.84
CCOc1ccc(NC(=O)C(C)Oc2ccccc2C(=O)Nc2ccc(C)c(Cl)c2)cc1 (stereo unspecified)	2.7*	x	x	x
Cc1cccc(/C=N/NC(=O)C(C)Nc2cccc3ccccc23)n1 (stereo unspecified)	2.5*	x	x	x
SMILES	hDAT+cocaine	AP ELISA ortho	D1 allo mod	WNV protease inh
CCCC(=O)Nc1nn(CCC)c2nc3ccccc3cc12	2.1*	x	x	-0.16
NC(=O)c1c(NC(=O)CSc2nnc(-c3ccccc3)n2CC2CCCO2)sc2c1CCC2 (stereo unspecified)	2.7*	20	x	-0.65
COc1ccc(CCNC(=O)c2cc3sc(Cl)cc3n2C)cc1OC	2.3*	-8	-0.34	0.4
c1ccc2c(c1)oc1c(N3CCOCC3)ncnc12	-0.13	3	3.6	-0.77
CCOc1cc2[nH]c(=O)n(Cc3ccc(C(=O)NCCOC)cc3)c(=O)c2cc1OCC	x	7	0.51	-1.7
O=C(NCc1nc2ccccc2[nH]1)C1=C[C@@H](c2ccccc2)C[C@@H](OCCCCO)O1	3.2*	x	x	x
C=CCn1c(SCCN2CCOCC2)nc2c1c(=O)[nH]c(=O)n2C	1.4	10	0.11	0.5
Cc1cc([N+](=O)[O-])ccc1NCc1ccccc1	-0.026	x	x	x
CCN(CC)C(=O)CSc1nc2ccccc2c(=O)n1OC(C)C	0.12	x	x	x
